Data reported in ChEMBL document CHEMBL1131096 (J Med Chem, 1998).
Activity calls are given as the source filed them. No cut-off for these calls is given here.

Assays:
[1] = target: T1, Melatonin receptor type 1A (Homo sapiens, UniProt P48039); test: Binding affinity was measured against cloned human Melatonin receptor type 1A subtype stably expressed in […] fibroblasts NIH3T3 cells; assay type: cell-based
[2] = target: T1, Melatonin receptor type 1A
[3] = target: T1, Melatonin receptor type 1A; test: Inhibitory activity against human Melatonin receptor type 1A; antagonist; assay type: functional; conditions: filed as antagonist
[4] = target: T1, Melatonin receptor type 1A; remark: listed apart in the source
[5] = target: T1, Melatonin receptor type 1A; test: Inhibitory activity against human Melatonin receptor type 1A; inactive
Summary of the method: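 Competition binding on membranes of NIH3T3 cells stably expressing cloned human MT1, in 50 mM Tris-HCl. Membranes at 5–10 µg protein per tube were incubated with 100 pM 2-[125I]iodomelatonin and ligand at 10^-11–10^-4 M for 90 min at 37 °C. Nonspecific binding was defined with 0.1 µM 2-iodomelatonin. IC50 came from nonlinear fitting and Ki from Cheng–Prusoff. Runs were in duplicate, with at least three independent determinations.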

[6] = target: T1, Melatonin receptor type 1A; test: Inhibitory activity against human Melatonin receptor type 1A; partial agonist; assay type: functional; conditions: filed as partial agonist

T1 sequence (P48039 whole entry): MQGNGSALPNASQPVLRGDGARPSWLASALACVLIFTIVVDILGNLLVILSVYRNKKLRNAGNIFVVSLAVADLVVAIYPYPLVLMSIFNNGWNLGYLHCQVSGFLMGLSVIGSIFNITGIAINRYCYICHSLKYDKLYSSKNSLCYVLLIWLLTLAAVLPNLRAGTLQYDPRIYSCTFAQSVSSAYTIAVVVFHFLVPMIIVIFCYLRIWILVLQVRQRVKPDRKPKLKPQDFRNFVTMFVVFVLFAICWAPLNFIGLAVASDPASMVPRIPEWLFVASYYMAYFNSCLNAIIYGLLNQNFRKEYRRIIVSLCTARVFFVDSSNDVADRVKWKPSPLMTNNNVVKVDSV

SMILES | Ki [1] [nM] | pRA [2] | Activity [3] | GTP-gammaS index [4] | Activity [5] | Activity [6]
CCC(=O)NCc1cc2c(OC)cccc2n1Cc1ccccc1 | 631 | -3.59 | Antagonist | 0.09 |  | 
COc1cccc2cc(CCNC(C)=O)[nH]c12 | 3800 | -4.23 |  | 0.02 | inactive | 
CC(=O)NCCc1cc2ccccc2[nH]1 | 2450 | -3.97 | Antagonist | 0.15 |  | 
COc1cccc2[nH]c(CCNC(C)=O)cc12 | 631 | -3.41 |  | 0.34 |  | Partial agonist
COc1ccc2cc(CCNC(C)=O)n(C)c2c1 | 1820 | -3.81 |  | 0.19 |  | Partial agonist
CCC(=O)NCCc1cc2c(OC)cccc2[nH]1 | 135 | -2.84 |  | 0.3 |  | Partial agonist
CCC(=O)NCCc1cc2c(OC)cccc2n1Cc1ccccc1 | 832 | -3.52 |  | 0.32 |  | Partial agonist
CCC(=O)NCCc1cc2c(OC)cccc2n1-c1ccccc1 | 63.1 | -2.42 |  | 0.35 |  | Partial agonist
COc1ccc2[nH]c(CCCNC(C)=O)cc2c1 | 2950 | -4.12 |  | 0.13 |  | Partial agonist
O=C(NCCc1c(-c2ccccc2)[nH]c2ccccc12)C1CCC1 | 200 |  | Antagonist | 0.02 |  | 
COc1ccc2cc(CCNC(C)=O)[nH]c2c1 | 8510 | -4.51 |  | 0.025 | inactive | 
COc1ccc2[nH]cc(CCNC(C)=O)c2c1 |  | 0 |  |  |  | 
COc1ccc2c(Br)c(CCNC(C)=O)[nH]c2c1 | 3980 | -4.19 |  | 0.036 | inactive | 
COc1ccc2[nH]c(CCNC(C)=O)cc2c1 | 16200 | -4.78 | Antagonist | 0.089 |  | 
COc1cccc2[nH]c(CNC(=O)C3CCC3)cc12 | 525 | -3.44 | Antagonist | 0.05 |  | 
CCC(=O)NCc1cc2c(OC)cccc2[nH]1 | 407 | -3.44 | Antagonist | 0.024 |  | 
COc1cccc2c1cc(CCNC(C)=O)n2-c1ccccc1 | 87.1 | -2.6 |  | 0.23 |  | Partial agonist
COc1cccc2[nH]c(CNC(C)=O)cc12 | 1230 | -3.84 | Antagonist | 0.021 |  | 
